Experimental findings from ChEMBL document CHEMBL1148420, “Identification and synthesis of [1,2,4]triazolo[3,4-a]phthalazine derivatives as high-affinity ligands to the alpha 2 delta-1 subunit of voltage gated calcium channel” (Bioorg Med Chem Lett, 2004) are described below.

T1 sequence (P54289 25-956 limits assumed): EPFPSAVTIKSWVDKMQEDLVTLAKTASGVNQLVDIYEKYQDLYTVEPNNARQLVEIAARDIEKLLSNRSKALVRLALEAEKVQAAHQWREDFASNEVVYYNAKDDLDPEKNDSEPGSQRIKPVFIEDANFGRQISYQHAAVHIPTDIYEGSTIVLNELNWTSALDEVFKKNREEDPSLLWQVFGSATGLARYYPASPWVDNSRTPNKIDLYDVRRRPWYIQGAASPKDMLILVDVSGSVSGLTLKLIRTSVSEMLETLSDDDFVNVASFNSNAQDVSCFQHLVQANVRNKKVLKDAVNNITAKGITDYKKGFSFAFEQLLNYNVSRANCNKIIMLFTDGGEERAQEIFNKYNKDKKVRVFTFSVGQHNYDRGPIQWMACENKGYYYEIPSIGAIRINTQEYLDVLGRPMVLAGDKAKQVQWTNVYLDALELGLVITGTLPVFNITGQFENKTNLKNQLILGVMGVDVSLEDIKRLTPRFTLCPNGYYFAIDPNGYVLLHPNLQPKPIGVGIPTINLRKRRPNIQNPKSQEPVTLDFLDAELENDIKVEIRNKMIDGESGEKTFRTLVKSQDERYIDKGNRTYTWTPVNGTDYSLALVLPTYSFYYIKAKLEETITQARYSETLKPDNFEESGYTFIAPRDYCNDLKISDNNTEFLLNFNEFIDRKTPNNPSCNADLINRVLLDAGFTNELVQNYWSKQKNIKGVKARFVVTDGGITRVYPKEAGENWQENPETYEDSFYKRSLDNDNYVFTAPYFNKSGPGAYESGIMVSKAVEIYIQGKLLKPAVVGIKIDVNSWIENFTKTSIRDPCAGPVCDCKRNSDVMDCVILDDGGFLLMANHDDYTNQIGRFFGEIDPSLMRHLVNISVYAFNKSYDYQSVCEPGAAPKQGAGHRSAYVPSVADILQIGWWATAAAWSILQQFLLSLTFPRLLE
T1 sequence (P54289 957-1103 limits assumed): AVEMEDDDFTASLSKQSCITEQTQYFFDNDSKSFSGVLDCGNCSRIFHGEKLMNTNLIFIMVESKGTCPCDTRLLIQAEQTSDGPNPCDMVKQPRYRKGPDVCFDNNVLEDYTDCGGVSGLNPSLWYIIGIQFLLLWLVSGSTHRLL

The first test concerns the target T1, Voltage-dependent calcium channel subunit alpha-2/delta-1 (Homo sapiens, UniProt P54289). Description: Binding affinity against alpha-2 delta-1 subunit of voltage gated subunit of Ca+2 channel in human. In outline: (§1)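 [3H]gabapentin displacement binding on A710 membranes (HEK 293 cells stably transfected with human α1B, β3a and α2δ-1b subunits), following a literature method.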
In the case of `c1ccc(CCNCc2cccc(COc3nn4c(C5CC5)nnc4c4ccccc34)n2)cc1`, the IC50 is 272 nM.

`CC(C)c1nnc2c3ccccc3c(OCc3cccc(CNCCc4ccccc4)n3)nn12`: the IC50 worked out at 342 nM.

As to `c1ccc(CCNCc2cccc(COc3nn4cnnc4c4ccccc34)n2)cc1`, the 50% inhibitory concentration (IC50) was 230 nM.

For the compound `c1ccc(CCNCc2cccc(COc3nn4c(-c5ccccc5)nnc4c4ccccc34)n2)cc1`, the half-maximal inhibitory concentration (IC50) turned out to be 195 nM.

Take `COc1cccc(CCNCc2cccc(COc3nn4c(C(F)(F)F)nnc4c4ccccc34)n2)c1`: the IC50 turned out to be 116 nM.

With `Cc1cc(-c2nnc3c4ccccc4c(OCc4cccc(CNCCc5ccccc5)n4)nn23)no1`, the IC50 amounted to 220 nM.

With `CSc1nnc2c3ccccc3c(OCc3cccc(CNCCc4ccccc4)n3)nn12`, the 50% inhibitory concentration (IC50) worked out at 194 nM.

Consider `Cc1nnc2c3ccccc3c(OCc3cccc(CNCCc4ccccc4)n3)nn12`, for which the IC50 came out at 145 nM.

Regarding `COCc1nnc2c3ccccc3c(OCc3cccc(CNCCc4ccccc4)n3)nn12`, the half-inhibitory concentration (IC50) came to 131 nM.

As to `CCc1nnc2c3ccccc3c(OCc3cccc(CNCCc4ccccc4)n3)nn12`, the half-maximal inhibitory concentration (IC50) worked out at 241 nM.

Regarding `COc1ccc(CCNCc2cccc(COc3nn4c(C(F)(F)F)nnc4c4ccccc34)n2)cc1`, the half-maximal inhibitory concentration (IC50) came out at 829 nM.

Turning to `FC(F)(F)c1nnc2c3ccccc3c(OCc3cccc(CNCCc4ccccc4)n3)nn12`, the IC50 is 72 nM.

Take `Fc1ccccc1CCNCc1cccc(COc2nn3c(C(F)(F)F)nnc3c3ccccc23)n1`: the IC50 worked out at 291 nM.

For `c1ccc(CCNCc2cccc(COc3nn4c(C5CCCCC5)nnc4c4ccccc34)n2)cc1`, the 50% inhibitory concentration (IC50) was found to be 145 nM.

The next test deals with T1, Voltage-dependent calcium channel subunit alpha-2/delta-1. As to the kind of experiment: Binding affinity against alpha2 delta-1 subunit of voltage-gated calcium channel in human. In outline:
as §1
Consider `CC(C)C(NCCc1ccccc1)c1cccc(COc2nn3c(C(F)(F)F)nnc3c3ccccc23)n1` (racemic), for which the IC50 stood at 174 nM.

As for `CCC(NCCc1ccccc1)c1cccc(COc2nn3c(C(F)(F)F)nnc3c3ccccc23)n1` (racemic), the half-maximal inhibitory concentration (IC50) is 183 nM.

As for `FC(F)(F)c1nnc2c3ccccc3c(OCc3cccc(CNC4C[C@H]4c4ccccc4)n3)nn12` (mixture of isomers), the IC50 was 229 nM.

On to `[3H]c1cccc(CCN[C@@H](C)c2cccc(COc3nn4c(C(F)(F)F)nnc4c4ccccc34)n2)c1`, for which the IC50 worked out at 30 nM.

As to `CC(NCCc1ccccc1)c1cccc(COc2nn3c(C(F)(F)F)nnc3c3ccccc23)n1` (racemic), the IC50 turned out to be 36 nM.

Consider `Cc1ccc(CCNCc2cccc(COc3nn4c(C(F)(F)F)nnc4c4ccccc34)n2)cc1`, for which the IC50 was 260 nM.

Consider `CC(Cc1ccccc1)NCc1cccc(COc2nn3c(C(F)(F)F)nnc3c3ccccc23)n1` (racemic), for which the concentration for half-maximal inhibition (IC50) came out at 1370 nM.

In the case of `CC(CNCc1cccc(COc2nn3c(C(F)(F)F)nnc3c3ccccc23)n1)c1ccccc1` (racemic), the IC50 was found to be 198 nM.

Consider `C[C@@H](NCCc1ccccc1)c1cccc(COc2nn3c(C(F)(F)F)nnc3c3ccccc23)n1`, for which the half-maximal inhibitory concentration (IC50) worked out at 10000 nM.

With `Cc1ccccc1CCNCc1cccc(COc2nn3c(C(F)(F)F)nnc3c3ccccc23)n1`, the IC50 was 448 nM.

Turning to `CC(C)(Cc1ccccc1)NCc1cccc(COc2nn3c(C(F)(F)F)nnc3c3ccccc23)n1`, the IC50 was 10000 nM.

With `Cc1cccc(CCNCc2cccc(COc3nn4c(C(F)(F)F)nnc4c4ccccc34)n2)c1`, the half-inhibitory concentration (IC50) is 15 nM.

As to `C[C@@H](Cc1ccccc1)NCc1cccc(COc2nn3c(C(F)(F)F)nnc3c3ccccc23)n1`, the IC50 came to 700 nM.

`C[C@H](NCCc1cccc(Br)c1)c1cccc(COc2nn3c(C(F)(F)F)nnc3c3ccccc23)n1`: the IC50 stood at 28 nM.

`CN(CCc1ccccc1)Cc1cccc(COc2nn3c(C(F)(F)F)nnc3c3ccccc23)n1`: the IC50 worked out at 10000 nM.

Take `Cc1cccc(CCNC(C)c2cccc(COc3nn4c(C(F)(F)F)nnc4c4ccccc34)n2)c1` (racemic): the half-inhibitory concentration (IC50) turned out to be 29 nM.

`C[C@H](NCCc1ccccc1)c1cccc(COc2nn3c(C(F)(F)F)nnc3c3ccccc23)n1`: the half-inhibitory concentration (IC50) is 30 nM.

For `Fc1cccc(CCNCc2cccc(COc3nn4c(C(F)(F)F)nnc4c4ccccc34)n2)c1`, the IC50 turned out to be 161 nM.

Consider `Fc1ccc(CCNCc2cccc(COc3nn4c(C(F)(F)F)nnc4c4ccccc34)n2)cc1`, for which the half-maximal inhibitory concentration (IC50) came to 630 nM.
